According to PMC4560520 (Drug Design, Development and Therapy, 2015):
Read-outs that look alike come from different tables or passages of the source.

What was measured:
healthy subjects [1] = test: Multiple ascending dose; format: in vivo, human
healthy subjects [2] = conditions: cited from earlier work
[3] = cited from earlier work; for t1/2: mean ± SD
healthy subjects [4] = conditions: febuxostat multiple 80 mg once-daily doses after a high-fat meal; cited from earlier work
healthy subjects [5] = test: Single ascending dose; format: in vivo, human; conditions: for Change in Cmean,24 of serum uric acid from baseline: Day 1, mean (SD), n=8
Summary of the method: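 Healthy volunteers got a single oral dose on day 1, fasted, with placebo on day -1 for baseline and standardized meals. Serial blood was taken on days -1 and 1; aliquots were stored at -70°C. Serum uric acid, xanthine and hypoxanthine were measured by a validated assay. Cmean,24 = noncompartmental AUC0–24/24, as % change from baseline. Urinary Ae = urine volume × concentration.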

[6] = SAD study incl. food effect: pharmacokinetics of LC350189 in plasma and urine; format: in vivo, human
healthy subjects [7] = test: Safety and tolerability evaluation; format: in vivo, human
Summary of the method: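 The single-dose part covered 10–600 mg; the multiple-dose part gave 100–800 mg orally once daily for 7 days after an overnight fast, with 8 active subjects per dose group. Adverse events came from a questionnaire or spontaneous reports. Renal toxicity was assessed with a NGAL test.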

XO = XO (Homo sapiens, UniProt P47989); test: PK/PD relationship, Emax model; format: in vivo
XO, sequence (P47989 whole entry): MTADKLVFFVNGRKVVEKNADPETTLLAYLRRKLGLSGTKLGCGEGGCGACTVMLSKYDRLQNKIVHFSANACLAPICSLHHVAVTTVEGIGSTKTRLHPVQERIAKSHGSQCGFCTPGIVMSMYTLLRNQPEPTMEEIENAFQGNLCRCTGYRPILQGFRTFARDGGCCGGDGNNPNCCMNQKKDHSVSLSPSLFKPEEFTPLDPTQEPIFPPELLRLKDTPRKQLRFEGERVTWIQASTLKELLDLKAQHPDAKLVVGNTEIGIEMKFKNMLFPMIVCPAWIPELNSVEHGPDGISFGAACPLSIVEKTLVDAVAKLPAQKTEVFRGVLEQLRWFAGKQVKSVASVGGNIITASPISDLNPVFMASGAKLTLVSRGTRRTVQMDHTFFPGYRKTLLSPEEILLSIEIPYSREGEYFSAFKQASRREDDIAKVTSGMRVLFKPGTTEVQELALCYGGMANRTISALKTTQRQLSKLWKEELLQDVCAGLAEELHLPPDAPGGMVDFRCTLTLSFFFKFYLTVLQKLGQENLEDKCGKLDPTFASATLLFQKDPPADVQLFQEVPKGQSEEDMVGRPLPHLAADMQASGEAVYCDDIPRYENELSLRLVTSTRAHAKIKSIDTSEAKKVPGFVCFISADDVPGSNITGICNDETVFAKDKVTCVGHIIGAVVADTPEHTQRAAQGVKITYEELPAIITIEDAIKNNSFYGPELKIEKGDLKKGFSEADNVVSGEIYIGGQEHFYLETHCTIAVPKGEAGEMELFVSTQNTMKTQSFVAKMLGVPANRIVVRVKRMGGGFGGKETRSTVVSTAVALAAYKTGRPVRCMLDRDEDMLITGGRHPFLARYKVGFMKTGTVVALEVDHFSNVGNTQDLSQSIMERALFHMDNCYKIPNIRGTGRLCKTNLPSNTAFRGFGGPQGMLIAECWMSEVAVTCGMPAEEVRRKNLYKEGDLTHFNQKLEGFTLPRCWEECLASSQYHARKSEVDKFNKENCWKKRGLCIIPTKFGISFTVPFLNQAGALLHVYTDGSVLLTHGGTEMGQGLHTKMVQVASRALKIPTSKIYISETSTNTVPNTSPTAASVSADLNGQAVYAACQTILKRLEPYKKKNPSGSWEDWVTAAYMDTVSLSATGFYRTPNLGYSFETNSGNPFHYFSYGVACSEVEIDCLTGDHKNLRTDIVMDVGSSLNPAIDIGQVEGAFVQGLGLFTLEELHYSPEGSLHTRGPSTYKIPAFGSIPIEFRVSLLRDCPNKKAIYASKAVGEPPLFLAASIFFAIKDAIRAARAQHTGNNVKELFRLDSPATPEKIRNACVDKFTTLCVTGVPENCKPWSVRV

XO enzyme = conditions: in vitro; ref data on file at LG Life Sciences; cited from earlier work
SUA = conditions: in vivo study; ref data on file at LG Life Sciences; cited from earlier work
rat = conditions: preclinical studies, no reference given; cited from earlier work
dog = conditions: preclinical studies, no reference given; cited from earlier work
liver microsome = conditions: in vitro liver microsome study; preclinical, no reference given; cited from earlier work
CYP isoenzymes = conditions: incubated with CYP isoenzymes; preclinical, no reference given; cited from earlier work
[8] = 200 mg, fed (high-fat diet) vs fasting

Cc1nc(-c2ccc(OCC(C)C)c(C#N)c2)sc1C(=O)O [Febuxostat, febuxostat]
Maximum percentage decrease from baseline in Cmean,24 for SUA (healthy subjects [1]; febuxostat group (80 mg once daily for 7 days)): 58.8% | Maximum percentage decrease from baseline in Cmean,24 (healthy subjects [2]; febuxostat 40 mg dose group): ~ 40% | Maximum percentage decrease from baseline in Cmean,24 (healthy subjects [2]; febuxostat 90 mg dose group): 60% | Inhibition of the enzyme (XO), Emax (healthy subjects [2]; febuxostat): 81.4% | Allergic reaction, subjects (healthy subjects [2]; previous febuxostat multiple-dose study): six out of 118 subjects | t1/2 ([3]; febuxostat 40 mg): 10.3 ± 7.4 h | t1/2 ([3]; febuxostat 70 mg): 12.5 ± 7.7 h | Tmax ([3]; febuxostat): ~ 1 hour | Change by food in the percentage decrease in SUA concentration (healthy subjects [4]): no clinically significant change | Change of AUC by food (healthy subjects [4]): slight decrease

CC(C)n1cc(C#N)c2cc(-n3cc(C(=O)O)cn3)ccc21 [LC350189]
Change in Cmean,24 of serum uric acid from baseline (healthy subjects [5]; SAD single oral 200 mg, fasting): −22.9% | Change in Cmean,24 of serum uric acid from baseline (healthy subjects [5]; SAD single oral 600 mg, fasted): −31.7% | Increase of Cmean,24 of xanthine (healthy subjects [5]; after a single dose): two- to seven-fold | Change in Cmean,24 of serum uric acid from baseline (healthy subjects [1]; MAD 800 mg once daily for 7 days, fasted, Day 7, mean (SD), n=6): −91.2% | Amount of uric acid excreted in the urine relative to baseline (healthy subjects [1]; after multiple administrations): one-third to one-tenth of the baseline level | Maximum percentage decrease from baseline in Cmean,24 for SUA (healthy subjects [1]; after multiple administrations of LC350189): 91.2% | Increase of Cmean,24 of xanthine (healthy subjects [1]; after multiple administrations, day 7): three-to eight-fold | Geometric mean ratio (90% CI) of AUClast with and without food ([6]; 200 mg single dose): 0.973 (0.837–1.131) | Geometric mean ratio (90% CI) of Cmax, fed vs fasting ([6]; 200 mg single dose): 0.624 (0.485–0.802) | Decrease of Cmax by food [6, 8]: 38% | Delay of absorption by food [6, 8]: ~ 2 hours | Time up to which plasma concentrations were detected ([6]; SAD low-dose groups (10 mg, 25 mg, 50 mg), LLOQ 5 ng/mL): up to 48 hours | half-life ([6]; male, human, plasma, oral, t1/2, overall, approximate): ~10 h | Allergic reaction (healthy subjects [7]; SAD and MAD): no allergic reaction | Renal toxicity according to the NGAL test (healthy subjects [7]; SAD and MAD): no signals of renal toxicity | Tolerability (healthy subjects [7]; single and multiple oral administrations, dose range 10–800 mg): well tolerated | Emax (maximum percentage decrease in Cmean,24 of SUA) (XO; Emax model, day 7, MAD, 95% CI 94.8%–105.4%): 100.1% | Inhibition of XO activity (XO; multiple doses at 100 mg, AUC at steady state close to EAUC50): ~50% | Emax (XO; read-out: Inhibition of XO based on the Emax model): ~100% | Inhibition of XO enzyme activity (XO enzyme): comparable to febuxostat | Reduction of SUA (SUA): sufficiently reduced SUA | Dose up to which no significant toxicity was found (rat): 12.5 mg/kg | Dose up to which no significant toxicity was found (dog): 200 mg/kg | Metabolic stability (liver microsome): metabolically stable | Metabolic stability (CYP isoenzymes): metabolically stable
